# Measurements reported in ChEMBL document CHEMBL2163334, “Discovery of highly potent and selective pan-Aurora kinase inhibitors with enhanced in vivo antitumor therapeutic index” (J Med Chem, 2012).
# Tests used:
# Aurora kinase A = target: T1, Aurora kinase A (Homo sapiens, UniProt O14965); test: Binding affinity to Aurora kinase A catalytic domain by competition binding assay
# T1 sequence (O14965 whole entry): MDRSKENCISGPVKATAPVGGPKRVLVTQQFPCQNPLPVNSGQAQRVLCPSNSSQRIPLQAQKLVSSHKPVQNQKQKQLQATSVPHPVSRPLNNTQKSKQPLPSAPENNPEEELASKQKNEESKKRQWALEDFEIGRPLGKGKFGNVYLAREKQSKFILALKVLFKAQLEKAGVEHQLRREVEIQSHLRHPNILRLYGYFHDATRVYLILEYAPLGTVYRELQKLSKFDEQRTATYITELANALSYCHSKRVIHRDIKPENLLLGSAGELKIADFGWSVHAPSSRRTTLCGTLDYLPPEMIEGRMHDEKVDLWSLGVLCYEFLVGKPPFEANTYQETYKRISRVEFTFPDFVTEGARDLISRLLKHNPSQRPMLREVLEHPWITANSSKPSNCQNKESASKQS
# Aurora kinase B [1] = target: T2, Aurora kinase B (Homo sapiens, UniProt Q96GD4); test: Inhibition of Aurora kinase B-mediated histone H3 Ser10 phosphorylation in human HCT116 cells after 2 hrs by sandwich ELISA; format: cell-based, HCT-116
# T2 sequence (Q96GD4 whole entry): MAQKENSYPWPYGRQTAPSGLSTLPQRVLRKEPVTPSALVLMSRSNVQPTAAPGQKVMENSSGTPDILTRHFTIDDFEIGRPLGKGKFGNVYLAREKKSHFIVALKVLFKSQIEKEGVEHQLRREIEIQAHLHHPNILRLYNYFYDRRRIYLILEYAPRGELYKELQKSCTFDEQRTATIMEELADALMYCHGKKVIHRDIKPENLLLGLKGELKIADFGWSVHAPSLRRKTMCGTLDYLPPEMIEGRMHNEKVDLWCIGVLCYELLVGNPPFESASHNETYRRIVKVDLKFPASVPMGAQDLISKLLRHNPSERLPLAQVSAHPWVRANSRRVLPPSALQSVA
# How it was run: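 HCT-116 cells seeded 4 × 10⁴/well, 4-6 h at 37 °C, then arrested overnight (16-18 h) with nocodazole at 66 ng/mL final. Treated 2 h with nine-point 3-fold dilutions in DMSO; lysed with phosphatase inhibitor, phospho-H3 (Ser10) sandwich ELISA read at 450 nm. IC50 = 50% inhibition of phosphorylation; duplicate runs averaged.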
# Aurora kinase B [2] = target: T2, Aurora kinase B; test: Binding affinity to Aurora kinase B catalytic domain by competition binding assay
# HCT-116 = test: Antiproliferative activity against human HCT116 cells after 72 hrs by BrdU-based ELISA; format: functional, cell-based; settings: HCT-116, 72 h
# How it was run: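 HCT-116 cells in McCoy's 5A with 10% FBS and pen/strep, seeded 800 cells/well, left overnight at 37 °C, 5% CO2. Nine-point 3-fold serial dilutions in DMSO added for 72 h; BrdU colorimetric ELISA read at 450 and 690 nm. IC50 is the concentration halving proliferation; duplicate runs averaged.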
Structure (SMILES),Kd (Aurora kinase A) [nM],IC50 (Aurora kinase B [1]) [nM],Kd (Aurora kinase B [2]) [nM],IC50 (HCT-116) [nM]
Cc1cc(Nc2nc(Sc3ccc(NC(=O)CN4CC[C@@H](NC(=O)C(C)C)C4)cc3)nn3cccc23)n[nH]1,13.1,114,5.7,46.5
Cc1cc(Nc2nc(Sc3ccc(NC(=O)CN4CC[C@@H](S(=O)(=O)C(C)(C)C)C4)cc3)nn3cccc23)n[nH]1,4,28.6,4.3,9.2
Cc1cc(Nc2nc(Sc3ccc(NC(=O)CN4CC[C@@H](C(=O)N5CCCC5)C4)cc3)nn3cccc23)n[nH]1,6.3,6.3,2.5,2.2
Cc1cc(Nc2nc(Sc3ccc(NC(=O)CN4CC[C@@H](C(=O)N5CCOCC5)C4)cc3)nn3cccc23)n[nH]1,4,14.6,2.6,3.9
Cc1cc(Nc2nc(Sc3ccc(NC(=O)CN4CC[C@@H](C(=O)NCCN5CCOCC5)C4)cc3)nn3cccc23)n[nH]1,6.3,63.2,2.9,19
Cc1cc(Nc2nc(Sc3ccc(NC(=O)CN4CC[C@@H](NS(C)(=O)=O)C4)cc3)nn3cccc23)n[nH]1,12.3,362,3.2,270
Cc1cc(Nc2nc(Sc3ccc(NC(=O)CN4CC[C@@H](OCCN5CCN(C)CC5)C4)cc3)nn3cccc23)n[nH]1,12.5,169,2.9,29.8
Cc1cc(Nc2nc(Sc3ccc(NC(=O)CN4CC[C@@H](OCCO)C4)cc3)nn3cccc23)n[nH]1,4.5,13,1.7,5
Cc1cc(Nc2nc(Sc3ccc(NC(=O)CN4CC[C@H](O)C4)cc3)nn3cccc23)n[nH]1,39,420,14.8,227
Cc1cc(Nc2nc(Sc3ccc(NC(=O)CN4CC[C@@H](OCCN5CCOCC5)C4)cc3)nn3cccc23)n[nH]1,11,43.4,6.6,17.8
Cc1cc(Nc2nc(Sc3ccc(NC(=O)CN4CC[C@@H](C(=O)NC5CCC5)C4)cc3)nn3cccc23)n[nH]1,4.2,9.3,3.3,1.3
Cc1cc(Nc2nc(Sc3ccc(NC(=O)CN4CCC(C(=O)N5CCCC5)C4)cc3)nn3cccc23)n[nH]1 (racemic),8.8,9,2.4,2.9
Cc1cc(Nc2nc(Sc3ccc(NC(=O)CN4CC[C@@H]([S+]([O-])C(C)(C)C)C4)cc3)nn3cccc23)n[nH]1 (stereo partly specified),2.8,11.9,3.1,3.4
Cc1cc(Nc2nc(Sc3ccc(NC(=O)CN4CCC(C(=O)C(C)(C)C)C4)cc3)nn3cccc23)n[nH]1 (racemic),16.9,44.8,6.1,12.5
Cc1cc(Nc2nc(Sc3ccc(NC(=O)CN4CC[C@H](C(=O)N5CCCC5)C4)cc3)nn3cccc23)n[nH]1,10.1,37.6,1.9,16.7
Cc1cc(Nc2nc(Sc3ccc(NC(=O)CN4CC[C@@H](C(=O)N5CCCCC5)C4)cc3)nn3cccc23)n[nH]1,6.4,10,2.9,3.2
Cc1cc(Nc2nc(Sc3ccc(NC(=O)CN4CC[C@@H](SC(C)(C)C)C4)cc3)nn3cccc23)n[nH]1,25.2,94.5,14.2,19.3
Cc1cc(Nc2nc(Sc3ccc(NC(=O)CN4CC[C@@H](OCCCN5CCOCC5)C4)cc3)nn3cccc23)n[nH]1,5.1,27.1,3.7,10.8
Cc1cc(Nc2nc(Sc3ccc(NC(=O)CN4CC[C@@H](OC(C)(C)C)C4)cc3)nn3cccc23)n[nH]1,25,8.9,3.6,2.6
